According to ChEMBL document CHEMBL3046951, “Volatile constituents from the leaves of Callicarpa japonica Thunb. and their antibacterial activities” (2004):

Key:
Type in all cases: functional
Salmonella typhimurium [1] = experiment: Antimicrobial activity against Salmonella enterica subsp. enterica serovar Typhimurium ATCC 14028 assessed as growth inhibition rate at 678.64 mg/l after 72 hr by spectrophotometry; settings: ATCC 14028, 72 h, read-out: GI
Salmonella typhimurium [2] = experiment: Antimicrobial activity against Salmonella enterica subsp. enterica serovar Typhimurium ATCC 14028 assessed as growth inhibition rate at 135.68 mg/l after 72 hr by spectrophotometry; settings: ATCC 14028, 72 h, read-out: GI
How it was run: (§1)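 Salmonella Typhimurium ATCC 14028 grown in nutrient broth at 30 °C, precultured 24 h, then subcultured 1:100 for 18 h before testing. Single volatile compounds (>95% pure) were added. OD was read every 24 h over 72 h in a Bioscreen C, with 10% Tween 80 as the comparison control.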

Salmonella typhimurium [3] = experiment: Antimicrobial activity against Salmonella enterica subsp. enterica serovar Typhimurium ATCC 14028 assessed as growth inhibition rate at 67.88 mg/l after 72 hr by spectrophotometry; settings: ATCC 14028, 72 h, read-out: GI
Salmonella typhimurium [4] = experiment: Antimicrobial activity against Salmonella enterica subsp. enterica serovar Typhimurium ATCC 14028 assessed as growth inhibition rate at 25.52 mg/l after 72 hr by spectrophotometry; settings: ATCC 14028, 72 h, read-out: GI; how it was run: as §1
Salmonella typhimurium [5] = experiment: Antimicrobial activity against Salmonella enterica subsp. enterica serovar Typhimurium ATCC 14028 assessed as growth inhibition rate at 12.48 mg/l after 72 hr by spectrophotometry; settings: ATCC 14028, 72 h, read-out: GI; how it was run: as §1
Bacillus cereus [6] = experiment: Antimicrobial activity against Bacillus cereus ATCC 11778 assessed as growth inhibition rate at 678.64 mg/l after 72 hr by spectrophotometry; settings: ATCC 11778, 72 h, read-out: GI
How it was run: (§2)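 Pure volatile compounds (purity >95%; one at 90%) were tested against B. cereus ATCC 11778. The strain was grown at 30 °C in nutrient broth for 24 h, then subcultured for 18 h. Optical density was read in a Bioscreen C every 24 h for 72 h, with 10% Tween 80 as the control.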

Bacillus cereus [7] = experiment: Antimicrobial activity against Bacillus cereus ATCC 11778 assessed as growth inhibition rate at 135.68 mg/l after 72 hr by spectrophotometry; settings: ATCC 11778, 72 h, read-out: GI; how it was run: as §2
Bacillus cereus [8] = experiment: Antimicrobial activity against Bacillus cereus ATCC 11778 assessed as growth inhibition rate at 67.88 mg/l after 72 hr by spectrophotometry; settings: ATCC 11778, 72 h, read-out: GI; how it was run: as §2
Bacillus cereus [9] = experiment: Antimicrobial activity against Bacillus cereus ATCC 11778 assessed as growth inhibition rate at 25.52 mg/l after 72 hr by spectrophotometry; settings: ATCC 11778, 72 h, read-out: GI; how it was run: as §2
Bacillus cereus [10] = experiment: Antimicrobial activity against Bacillus cereus ATCC 11778 assessed as growth inhibition rate at 12.48 mg/l after 72 hr by spectrophotometry; settings: ATCC 11778, 72 h, read-out: GI; how it was run: as §2
Listeria monocytogenes [11] = experiment: Antimicrobial activity against Listeria monocytogenes ATCC 19111 assessed as growth inhibition rate at 339.32 mg/l after 72 hr by spectrophotometry; settings: ATCC 19111, 72 h, read-out: GI
How it was run: (§3)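 L. monocytogenes was grown at 30 °C in tryptic soy broth, subcultured for 18 h, and exposed to pure volatile compounds (>95% purity). Growth was followed by Bioscreen C optical density every 24 h for 72 h against a 10% Tween 80 control.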

Escherichia coli [12] = experiment: Antimicrobial activity against Escherichia coli O157:H7 ATCC 43894 assessed as growth inhibition rate at 678.64 mg/l after 72 hr by spectrophotometry; settings: O157:H7 ATCC 43894, 72 h, read-out: GI
How it was run: (§4)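 Authentic volatiles (>95% purity; 2,4-heptadienal 90%) tested against 18 h subcultures. Growth media: E. coli O157:H7 and S. aureus in tryptic soy broth at 37 °C; L. monocytogenes in tryptic soy broth at 30 °C; V. parahaemolyticus in tryptic soy broth + 3% NaCl at 37 °C; S. typhimurium in nutrient broth at 30 °C. Bioscreen C OD every 24 h for 72 h versus 10% Tween 80 control.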

Escherichia coli [13] = experiment: Antimicrobial activity against Escherichia coli O157:H7 ATCC 43894 assessed as growth inhibition rate at 135.68 mg/l after 72 hr by spectrophotometry; settings: O157:H7 ATCC 43894, 72 h, read-out: GI
Escherichia coli [14] = experiment: Antimicrobial activity against Escherichia coli O157:H7 ATCC 43894 assessed as growth inhibition rate at 67.88 mg/l after 72 hr by spectrophotometry; settings: O157:H7 ATCC 43894, 72 h, read-out: GI; how it was run: as §4
Escherichia coli [15] = experiment: Antimicrobial activity against Escherichia coli O157:H7 ATCC 43894 assessed as growth inhibition rate at 25.52 mg/l after 72 hr by spectrophotometry; settings: O157:H7 ATCC 43894, 72 h, read-out: GI
Escherichia coli [16] = experiment: Antimicrobial activity against Escherichia coli O157:H7 ATCC 43894 assessed as growth inhibition rate at 12.48 mg/l after 72 hr by spectrophotometry; settings: O157:H7 ATCC 43894, 72 h, read-out: GI
Staphylococcus aureus [17] = experiment: Antimicrobial activity against Staphylococcus aureus ATCC 25923 assessed as growth inhibition rate at 678.64 mg/l after 72 hr by spectrophotometry; settings: ATCC 25923, 72 h, read-out: GI
Staphylococcus aureus [18] = experiment: Antimicrobial activity against Staphylococcus aureus ATCC 25923 assessed as growth inhibition rate at 135.68 mg/l after 72 hr by spectrophotometry; settings: ATCC 25923, 72 h, read-out: GI
Staphylococcus aureus [19] = experiment: Antimicrobial activity against Staphylococcus aureus ATCC 25923 assessed as growth inhibition rate at 67.88 mg/l after 72 hr by spectrophotometry; settings: ATCC 25923, 72 h, read-out: GI
Staphylococcus aureus [20] = experiment: Antimicrobial activity against Staphylococcus aureus ATCC 25923 assessed as growth inhibition rate at 25.52 mg/l after 72 hr by spectrophotometry; settings: ATCC 25923, 72 h, read-out: GI
Staphylococcus aureus [21] = experiment: Antimicrobial activity against Staphylococcus aureus ATCC 25923 assessed as growth inhibition rate at 12.48 mg/l after 72 hr by spectrophotometry; settings: ATCC 25923, 72 h, read-out: GI
Vibrio parahaemolyticus [22] = experiment: Antimicrobial activity against Vibrio parahaemolyticus ATCC 33844 assessed as growth inhibition rate at 339.32 mg/l after 72 hr by spectrophotometry; settings: ATCC 33844, 72 h, read-out: GI
Salmonella typhimurium [23] = experiment: Antimicrobial activity against Salmonella enterica subsp. enterica serovar Typhimurium ATCC 14028 assessed as growth inhibition rate at 339.32 mg/l after 72 hr by spectrophotometry; settings: ATCC 14028, 72 h, read-out: GI; how it was run: as §1
Escherichia coli [24] = experiment: Antimicrobial activity against Escherichia coli O157:H7 ATCC 43894 assessed as growth inhibition rate at 339.32 mg/l after 72 hr by spectrophotometry; settings: O157:H7 ATCC 43894, 72 h, read-out: GI
Staphylococcus aureus [25] = experiment: Antimicrobial activity against Staphylococcus aureus ATCC 25923 assessed as growth inhibition rate at 339.32 mg/l after 72 hr by spectrophotometry; settings: ATCC 25923, 72 h, read-out: GI
Listeria monocytogenes [26] = experiment: Antimicrobial activity against Listeria monocytogenes ATCC 19111 assessed as growth inhibition rate at 12.48 mg/l after 72 hr by spectrophotometry; settings: ATCC 19111, 72 h, read-out: GI; how it was run: as §3
Vibrio parahaemolyticus [27] = experiment: Antimicrobial activity against Vibrio parahaemolyticus ATCC 33844 assessed as growth inhibition rate at 12.48 mg/l after 72 hr by spectrophotometry; settings: ATCC 33844, 72 h, read-out: GI
Listeria monocytogenes [28] = experiment: Antimicrobial activity against Listeria monocytogenes ATCC 19111 assessed as growth inhibition rate at 678.64 mg/l after 72 hr by spectrophotometry; settings: ATCC 19111, 72 h, read-out: GI
How it was run: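 Pure volatile compounds (>95% purity) tested on Listeria monocytogenes ATCC 19111 in tryptic soy broth at 30 °C. Inoculum: 24 h culture subcultured (0.1 mL into 9.9 mL broth) and grown 18 h. Growth followed by Bioscreen C optical density every 24 h for 72 h against a 10% Tween 80 control.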

Listeria monocytogenes [29] = experiment: Antimicrobial activity against Listeria monocytogenes ATCC 19111 assessed as growth inhibition rate at 135.68 mg/l after 72 hr by spectrophotometry; settings: ATCC 19111, 72 h, read-out: GI; how it was run: as §3
Listeria monocytogenes [30] = experiment: Antimicrobial activity against Listeria monocytogenes ATCC 19111 assessed as growth inhibition rate at 67.88 mg/l after 72 hr by spectrophotometry; settings: ATCC 19111, 72 h, read-out: GI; how it was run: as §3
Listeria monocytogenes [31] = experiment: Antimicrobial activity against Listeria monocytogenes ATCC 19111 assessed as growth inhibition rate at 25.52 mg/l after 72 hr by spectrophotometry; settings: ATCC 19111, 72 h, read-out: GI; how it was run: as §3
Vibrio parahaemolyticus [32] = experiment: Antimicrobial activity against Vibrio parahaemolyticus ATCC 33844 assessed as growth inhibition rate at 678.64 mg/l after 72 hr by spectrophotometry; settings: ATCC 33844, 72 h, read-out: GI
Vibrio parahaemolyticus [33] = experiment: Antimicrobial activity against Vibrio parahaemolyticus ATCC 33844 assessed as growth inhibition rate at 135.68 mg/l after 72 hr by spectrophotometry; settings: ATCC 33844, 72 h, read-out: GI
Vibrio parahaemolyticus [34] = experiment: Antimicrobial activity against Vibrio parahaemolyticus ATCC 33844 assessed as growth inhibition rate at 67.88 mg/l after 72 hr by spectrophotometry; settings: ATCC 33844, 72 h, read-out: GI
Vibrio parahaemolyticus [35] = experiment: Antimicrobial activity against Vibrio parahaemolyticus ATCC 33844 assessed as growth inhibition rate at 25.52 mg/l after 72 hr by spectrophotometry; settings: ATCC 33844, 72 h, read-out: GI
Bacillus cereus [36] = experiment: Antimicrobial activity against Bacillus cereus ATCC 11778 assessed as growth inhibition rate at 339.32 mg/l after 72 hr by spectrophotometry; settings: ATCC 11778, 72 h, read-out: GI; how it was run: as §2

## C=C[C@H](O)CCCCC
Salmonella typhimurium [1]
  inhibition of growth at 678.64 µg/mL: 98.4%
Salmonella typhimurium [2]
  inhibition of growth at 135.68 µg/mL: 25.4%
Salmonella typhimurium [3]
  inhibition of growth at 67.88 µg/mL: 17.7%
Salmonella typhimurium [4]
  inhibition of growth at 25.52 µg/mL: 16.7%
Salmonella typhimurium [5]
  inhibition of growth at 12.48 µg/mL: 18.2%
Bacillus cereus [6]
  inhibition of growth at 678.64 µg/mL: 90.8%
Bacillus cereus [7]
  inhibition of growth at 135.68 µg/mL: 7.6%
Bacillus cereus [8]
  inhibition of growth at 67.88 µg/mL: 4.2%
Bacillus cereus [9]
  inhibition of growth at 25.52 µg/mL: 0%
Bacillus cereus [10]
  inhibition of growth at 12.48 µg/mL: 0%
Listeria monocytogenes [11]
  inhibition of growth at 339.32 µg/mL: 27.3%
Escherichia coli [12]
  inhibition of growth at 678.64 µg/mL: 96.5%
Escherichia coli [13]
  inhibition of growth at 135.68 µg/mL: 8.9%
Escherichia coli [14]
  inhibition of growth at 67.88 µg/mL: 7.9%
Escherichia coli [15]
  inhibition of growth at 25.52 µg/mL: 6.3%
Escherichia coli [16]
  inhibition of growth at 12.48 µg/mL: 8.3%
Staphylococcus aureus [17]
  inhibition of growth at 678.64 µg/mL: 80.6%
Staphylococcus aureus [18]
  inhibition of growth at 135.68 µg/mL: 8.7%
Staphylococcus aureus [19]
  inhibition of growth at 67.88 µg/mL: 5.7%
Staphylococcus aureus [20]
  inhibition of growth at 25.52 µg/mL: 6.6%
Staphylococcus aureus [21]
  inhibition of growth at 12.48 µg/mL: 3.6%
Vibrio parahaemolyticus [22]
  inhibition of growth at 339.32 µg/mL: 90.4%
Salmonella typhimurium [23]
  inhibition of growth at 339.32 µg/mL: 79.1%
Escherichia coli [24]
  inhibition of growth at 339.32 µg/mL: 87.2%
Staphylococcus aureus [25]
  inhibition of growth at 339.32 µg/mL: 50.2%
Listeria monocytogenes [26]
  inhibition of growth at 12.48 µg/mL: 5.4%
Vibrio parahaemolyticus [27]
  inhibition of growth at 12.48 µg/mL: 11.1%
Listeria monocytogenes [28]
  inhibition of growth at 678.64 µg/mL: 39.8%
Listeria monocytogenes [29]
  inhibition of growth at 135.68 µg/mL: 8.2%
Listeria monocytogenes [30]
  inhibition of growth at 67.88 µg/mL: 5%
Listeria monocytogenes [31]
  inhibition of growth at 25.52 µg/mL: 6.7%
Vibrio parahaemolyticus [32]
  inhibition of growth at 678.64 µg/mL: 98.8%
Vibrio parahaemolyticus [33]
  inhibition of growth at 135.68 µg/mL: 21.5%
Vibrio parahaemolyticus [34]
  inhibition of growth at 67.88 µg/mL: 13.5%
Vibrio parahaemolyticus [35]
  inhibition of growth at 25.52 µg/mL: 14.3%
Bacillus cereus [36]
  inhibition of growth at 339.32 µg/mL: 54.6%
